We go through 12 molecules from ChEMBL document CHEMBL4382209, “Comparison between porphin, chlorin and bacteriochlorin derivatives for photodynamic therapy: Synthesis, photophysical properties, and biological activity” (Eur J Med Chem, 2018).

Data set [1] relates to ECa-109 cell line. The experiment in a line: Phototoxicity against human ECA109 cells assessed as decrease in cell viability after 24 hrs at 16 J/cm2 irradiation by MTT assay. Particulars: ECa-109, light or radiation study. The format is functional, cell-based. An outline of the steps:
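Eca-109 cells (5×10^4/well, attached for 24 h) took up compound (0–16 μM) for 24 h. They were washed with PBS and irradiated with Nd:YAG laser at 16 J/cm²: 635 nm for porphins, 650 nm for chlorins, 730 nm for bacteriochlorins. MTT viability was read 24 h later, and IC50 was derived.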

Data set [2] in a line: Dark toxicity in human ECA109 cells assessed as decrease in cell viability after 24 hrs by MTT assay. The format is cell-based, ECa-109. (Formazan colour is commonly taken as a measure of viable cells.)
Data set [3] is described as follows: Induction of singlet oxygen generation assessed as singlet oxygen quantum yield by measuring DPBF chemical oxidation in DMF solution incubated up to 8 mins at 5 mW/cm2 laser irradiation by UV-Vis spectrophotometry. The format is functional.
A short description of data set [4]: Dark toxicity in human ECA109 cells assessed as cell survival at 20 uM after 24 hrs by MTT assay relative to control. The format is cell-based, ECa-109. The settings on record: read-out: Survival. In short, it runs like this: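 Eca-109 human esophageal carcinoma cells in RPMI-1640 with 10% FBS, trypsinised and seeded at 5×10^4 cells per well, attached for 24 h. Photosensitiser in medium (0 to 60 μM) was taken up for 24 h and the cells were not irradiated. Viability was read by MTT colorimetric assay 24 h after treatment.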

The nature of data set [5]: Induction of singlet oxygen generation assessed as singlet oxygen quantum yield by measuring DPBF chemical oxidation in DMF solution incubated up to 4 mins at 5 mW/cm2 laser irradiation by UV-Vis spectrophotometry. The format is functional.
A short description of data set [6]: Drug uptake in lysosomes of human ECA109 cells at 10 uM after 4 hrs by Lyso Blue dye-based confocal fluorescence microscopic method. It counts as ADME, subcellular, Lysosome. Particulars: eca-109, 4 h. An outline of the steps:
(§1)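 Eca-109 cells were plated on poly-L-lysine-coated coverslips at 1×10^5 cells/mL. After 24 h, they took up 10 μM compound in the dark for 4 h at 37 °C. They were stained with Mito-tracker Green or Lyso-Blue for 20 min at 37 °C, rinsed, and fixed in 4% paraformaldehyde at 4 °C for 30 min. Confocal imaging used sequential scans, exciting at 490 nm (Mito), 373 nm (Lyso, PS).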

The subject of data set [7] is ECa-109 cell line. The experiment in a line: Antitumor activity against human ECA109 cells xenografted in BALB/c nude mouse assessed as tumor size at 5 mg/kg, iv measured every other day up to 14 days. It counts as functional, organism-based. An outline of the steps:
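Four-week-old female BALB/c nude mice were given 5×10^6 Eca-109 cells s.c. in PBS into the right forelimb. At about 100 mm³ (~14 days), the compound was given at 5 mg/kg in 0.2 mL via the lateral tail vein, with no irradiation; 6 mice/group. Orthogonal L and W were measured every two days for 14 days, and V = LW²/2.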
A general note: In xenograft studies the graft and the host belong to different species.

The nature of data set [8]: Induction of singlet oxygen generation assessed as singlet oxygen quantum yield by measuring DPBF chemical oxidation in DMF solution incubated up to 5 mins at 5 mW/cm2 laser irradiation by UV-Vis spectrophotometry. The format is functional.
The subject of data set [9] is ECa-109 cell line. The data set can be described thus: Antitumor activity against human ECA109 cells xenografted in BALB/c nude mouse assessed as tumor size at 5 mg/kg, iv treated for 24 hrs before 120 J/cm2 laser light irradiation for 5 mins and measured every other day up to 14 days (reference value: 785 +/- 37 mm3). It counts as functional. An outline of the steps:
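Eca-109 s.c. xenografts (5×10^6 cells, right forelimb) were grown in female BALB/c nude mice to ~100 mm³. Compound 5 mg/kg in 0.2 mL went i.v. into the tail vein. At 24 h, restrained unanaesthetised mice got 730 nm laser at 120 J/cm² to the tumour. Controls received no PS or light; 6 mice/group. Volume LW²/2 was taken every two days for 14 days.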

Data set [10] in a line: Drug uptake in mitochondria of human ECA109 cells at 10 uM after 4 hrs by Mito Tracker green dye-based confocal fluorescence microscopic method. It counts as ADME. The settings on record: eca-109, 4 h. An outline of the steps: as §1

By IC50 is commonly meant the concentration at which inhibition is half-maximal.

Active and inactive are the calls of the source. No cut-off for these calls is given here. Where only a bound is given, the exact number is not on record here.

For `COc1ccc(-c2c3nc(cc4ccc([nH]4)c(-c4ccc(OC)c(OCC(=O)O)c4)c4nc(cc5ccc2[nH]5)CC4)CC3)cc1OCC(=O)O`, in data set [1], the IC50 is 3.09 µM. The IC50 at 24 h in data set [2] was 187 µM. Also, the DPBF oxidation rate constant in data set [3] was 38.7 ×10⁻² k/min. Moreover, the viability at 24 h, 20 µM in data set [4] was 80%.

`O=C(O)COc1cccc(-c2c3nc(cc4ccc([nH]4)c(-c4cccc(OCC(=O)O)c4)c4nc(cc5ccc2[nH]5)CC4)CC3)c1`: the IC50 in data set [1] was found to be 2.62 µM. Further, the 50% inhibitory concentration (IC50) at 24 h in data set [2] was 162 µM. Further, the DPBF oxidation rate constant in [3] came out at 30.9 ×10⁻² k/min. The viability at 24 h, 20 µM in data set [4] was 80%.

For the molecule `COc1ccc(-c2c3nc(cc4ccc([nH]4)c(-c4ccc(OC)c(OCCCC(=O)O)c4)c4nc(cc5ccc2[nH]5)C=C4)C=C3)cc1OCCCC(=O)O`, in data set [1], the IC50 turned out to be 10.1 µM. In addition, the IC50 at 24 h in data set [2] is 183 µM. Also, in data set [3], the DPBF oxidation rate constant amounted to 1.68 ×10⁻² k/min. Besides, in data set [4], the viability at 24 h, 20 µM came out at 80%.

With `COc1ccc(-c2c3nc(cc4ccc([nH]4)c(-c4ccc(OC)c(OCC(=O)O)c4)c4nc(cc5ccc2[nH]5)C=C4)C=C3)cc1OCC(=O)O`, in data set [1], the concentration for half-maximal inhibition (IC50) is 12.5 µM. Further, the IC50 at 24 h in data set [2] was found to be 158 µM. Also, the DPBF oxidation rate constant in data set [3] is 2.41 ×10⁻² k/min. For the same molecule, the viability at 24 h, 20 µM in data set [4] was 80%.

`COc1ccc(-c2c3nc(cc4ccc([nH]4)c(-c4ccc(OC)c(OCC(=O)O)c4)c4nc(cc5ccc2[nH]5)CC4)C=C3)cc1OCC(=O)O`: the IC50 in data set [1] came out at 3.14 µM. Moreover, the IC50 at 24 h in data set [2] turned out to be 111 µM. Besides, in data set [3], the DPBF oxidation rate constant is 14.2 ×10⁻² k/min. Moreover, in data set [4], the viability at 24 h, 20 µM came to 80%.

Turning to `O=C(O)COc1cccc(-c2c3nc(cc4ccc([nH]4)c(-c4cccc(OCC(=O)O)c4)c4nc(cc5ccc2[nH]5)C=C4)C=C3)c1`, in [1], the IC50 worked out at 9.41 µM. In addition, in data set [2], the IC50 at 24 h was 74.6 µM. Moreover, the DPBF oxidation rate constant in data set [3] is 0.829 ×10⁻² k/min. For the same molecule, in data set [4], the viability at 24 h, 20 µM was found to be 80%.

As to `O=C(O)CCCOc1cccc(-c2c3nc(cc4ccc([nH]4)c(-c4cccc(OCCCC(=O)O)c4)c4nc(cc5ccc2[nH]5)CC4)C=C3)c1`, the concentration for half-maximal inhibition (IC50) in [1] was found to be 2.65 µM. The IC50 at 24 h in data set [2] was over 300 µM. In data set [3], the DPBF oxidation rate constant is 24.9 ×10⁻² k/min. Besides, the viability at 24 h, 20 µM in data set [4] is 80%.

`O=C(O)CCCOc1cccc(-c2c3nc(cc4ccc([nH]4)c(-c4cccc(OCCCC(=O)O)c4)c4nc(cc5ccc2[nH]5)C=C4)C=C3)c1`: the IC50 in data set [1] amounted to 8.19 µM. For the same molecule, the IC50 at 24 h in [2] is 271 µM. Besides, the DPBF oxidation rate constant in data set [3] was 1.93 ×10⁻² k/min. In addition, in data set [4], the viability at 24 h, 20 µM is 80%.

Take `COc1ccc(-c2c3nc(cc4ccc([nH]4)c(-c4ccc(OC)c(OCCCC(=O)O)c4)c4nc(cc5ccc2[nH]5)CC4)CC3)cc1OCCCC(=O)O`: the IC50 in data set [1] was 2.47 µM. Also, the Activity in [5] is 48.6 ×10⁻² k/min. In addition, the half-maximal inhibitory concentration (IC50) at 24 h in data set [2] is over 300 µM. Moreover, the viability at 24 h, 20 µM in [4] stood at 80%.

Regarding `O=C(O)CCCOc1cccc(-c2c3nc(cc4ccc([nH]4)c(-c4cccc(OCCCC(=O)O)c4)c4nc(cc5ccc2[nH]5)CC4)CC3)c1`, the Drug uptake entry in data set [6] and in data set [10] was “Active” in each case. In addition, the outcome in data set [7] was inactive. The IC50 in data set [1] is 2.43 µM. Moreover, the Activity in [8] came to 69.1 ×10⁻² k/min; in data set [9], 126 mm3. In addition, the IC50 at 24 h in data set [2] is over 500 µM. Moreover, the viability at 24 h, 20 µM in data set [4] was determined as 80%.

For the molecule `COc1ccc(-c2c3nc(cc4ccc([nH]4)c(-c4ccc(OC)c(OCCCC(=O)O)c4)c4nc(cc5ccc2[nH]5)CC4)C=C3)cc1OCCCC(=O)O`, the IC50 in data set [1] is 2.83 µM. Further, the IC50 at 24 h in data set [2] is over 300 µM. Also, in data set [3], the DPBF oxidation rate constant worked out at 19.8 ×10⁻² k/min. Also, in [4], the viability at 24 h, 20 µM was 80%.

For the molecule `O=C(O)COc1cccc(-c2c3nc(cc4ccc([nH]4)c(-c4cccc(OCC(=O)O)c4)c4nc(cc5ccc2[nH]5)CC4)C=C3)c1`, the IC50 in [1] is 3.31 µM. Also, the Activity in data set [8] was 4.06 ×10⁻² k/min. In data set [2], the IC50 at 24 h amounted to 91.8 µM. The viability at 24 h, 20 µM in data set [4] was 80%.
